Test results: ChEMBL document CHEMBL1149086, “Antimalarial and antitumor evaluation of novel C-10 non-acetal dimers of 10beta-(2-hydroxyethyl)deoxoartemisinin” (J Med Chem, 2004)

Tests used:
[1] = system: LOX IMVI; experiment: Concentration required to achieve total growth inhibition against melanoma LOX IMVI cell line; type: functional; settings: Homo sapiens
[2] = system: MCF7; experiment: Concentration required to achieve total growth inhibition against breast MCF-7 cancer cell line; type: functional; settings: Homo sapiens
[3] = system: MCF7; experiment: Concentration of the drug required to achieve 50% cytotoxicity against breast MCF-7 cancer cell line; type: cell-based; settings: human
[4] = system: Malme-3M; experiment: inhibition against melanoma MALME-3M cell line; type: functional; settings: Homo sapiens
[5] = system: Malme-3M; experiment: Concentration of the drug required to achieve 50% cytotoxicity against melanoma MALME-3M cell line; type: cell-based; settings: human
[6] = system: MOLT-4; experiment: Concentration required to achieve total growth inhibition against leukemia MOLT-4 cell line; type: functional; settings: Homo sapiens
[7] = system: Malme-3M; experiment: Concentration required to achieve total growth inhibition against melanoma MALME-3M cell line; type: functional; settings: Homo sapiens
[8] = system: MOLT-4; experiment: Concentration of the drug required to achieve 50% cytotoxicity against leukemia MOLT-4 cell line; type: functional; settings: Homo sapiens, read-out: LC50 (the source's name)
[9] = system: NCI/ADR-RES; experiment: inhibition against breast NCI/ ADR-RES cancer cell line; type: functional; settings: Homo sapiens
[10] = system: NCI/ADR-RES; experiment: Concentration of the drug required to achieve 50% cytotoxicity against breast NCI/ ADR-RES cancer cell line; type: cell-based; settings: human
[11] = system: NCI/ADR-RES; experiment: Concentration required to achieve total growth inhibition against breast NCI/ ADR-RES cancer cell line; type: functional; settings: Homo sapiens
[12] = system: PC-3; experiment: Concentration of the drug required to achieve 50% cytotoxicity against prostate PC-3 cell line; type: cell-based; settings: human
[13] = system: PC-3; experiment: inhibition against prostate PC-3 cell line; type: functional; settings: Homo sapiens
[14] = system: Plasmodium falciparum; experiment: In vitro antimalarial activity against Plasmodium falciparum HB3 by [3H]hypoxanthine uptake; type: functional, organism-based
[15] = system: PC-3; experiment: Concentration required to achieve total growth inhibition against prostate PC-3 cell line; type: functional; settings: Homo sapiens
[16] = system: RPMI-8226; experiment: Concentration of the drug required to achieve 50% cytotoxicity against leukemia RPMI-8226 cell line; type: functional; settings: Homo sapiens, read-out: LC50 (the source's name)
[17] = system: RPMI-8226; experiment: Concentration required to achieve total growth inhibition against leukemia RPMI-8226 cell line; type: functional; settings: Homo sapiens
[18] = system: SW-620; experiment: inhibition against colon SW-620 cancer cell line; type: functional; settings: Homo sapiens
[19] = system: SW-620; experiment: Concentration of the drug required to achieve 50% cytotoxicity against colon SW-620 cancer cell line; type: cell-based; settings: human
[20] = system: SR; experiment: inhibition against leukemia SR cell line; type: functional; settings: Homo sapiens
[21] = system: SR; experiment: Concentration of the drug required to achieve 50% cytotoxicity against leukemia SR cell line; type: functional; settings: Homo sapiens, read-out: LC50 (the source's name)
[22] = system: SR; experiment: Concentration required to achieve total growth inhibition against leukemia SR cell line; type: functional; settings: Homo sapiens
[23] = system: SW-620; experiment: Concentration required to achieve total growth inhibition against colon SW-620 cancer cell line; type: functional; settings: Homo sapiens
[24] = system: SK-MEL-5; experiment: inhibition against melanoma SK-MEL-5 cell line; type: functional; settings: Homo sapiens
[25] = system: SK-MEL-5; experiment: Concentration required to achieve total growth inhibition against melanoma SK-MEL-5 cell line; type: functional; settings: Homo sapiens
[26] = Concentration of the drug required to achieve 50% cytotoxicity against leukemia CCRF-CEM cell line; type: functional; settings: Homo sapiens, read-out: LC50 (the source's name)
[27] = system: T47D; experiment: inhibition against breast T-47D cancer cell line; type: functional; settings: Homo sapiens
[28] = system: T47D; experiment: Concentration of the drug required to achieve 50% cytotoxicity against breast T-47D cancer cell line; type: cell-based; settings: human
[29] = system: T47D; experiment: Concentration required to achieve total growth inhibition against breast T-47D cancer cell line; type: functional; settings: Homo sapiens
[30] = system: UACC-62; experiment: inhibition against melanoma UACC-62 cell line; type: functional; settings: Homo sapiens
[31] = system: UACC-62; experiment: Concentration of the drug required to achieve 50% cytotoxicity against melanoma UACC-62 cell line; type: cell-based; settings: human
[32] = system: UACC-62; experiment: Concentration required to achieve total growth inhibition against melanoma UACC-62 cell line; type: functional; settings: Homo sapiens
[33] = system: HL-60; experiment: Inhibitory concentration against HL60 cells; type: functional, cell-based; settings: Homo sapiens
Summary of the method: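 HL60 (2.5 × 10⁴/well) or Jurkat (1 × 10⁵/well) in RPMI-1640 with 10% FBS and 1% L-glutamine, 5% CO2, 37 °C. Exposed to 10⁻¹⁰–10⁻⁴ M for 72 h, final DMSO below 0.5% v/v. [3H]-thymidine (0.5 μCi) added for the final 24 h. Incorporation counted by β-scintillation.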

[34] = system: SK-MEL-5; experiment: Concentration of the drug required to achieve 50% cytotoxicity against melanoma SK-MEL-5 cell line; type: cell-based; settings: human
[35] = system: RPMI-8226; experiment: inhibition against leukemia RPMI-8226 cell line; type: functional; settings: Homo sapiens
[36] = system: K562; experiment: inhibition against leukemia K-562 cell line; type: functional; settings: Homo sapiens
[37] = system: MCF7; experiment: inhibition against breast MCF-7 cancer cell line; type: functional; settings: Homo sapiens

**Q.** Which TGI [1] does the source give for C[C@H]1[C@@H](CCOP(=O)(OCC[C@H]2O[C@@H]3OC4(C)CC[C@H]5[C@H](C)CC[C@@H]([C@H]2C)[C@@]35OO4)Oc2ccccc2)O[C@@H]2OC3(C)CC[C@H]4[C@H](C)CC[C@@H]1[C@@]24OO3 (single isomer, unassigned) here?
**A.** Its TGI is 15.6 µM.

**Q.** And the TGI [2]?
**A.** Its TGI is > 100 µM.

**Q.** What about the LC50 [3] of the same molecule?
**A.** Its LC50 is > 100 µM.

**Q.** What about the GI50 [4] of the same molecule?
**A.** The GI50 was 0.194 µM.

**Q.** What about the LC50 [5] of the same molecule?
**A.** Its LC50 is > 100 µM.

**Q.** What about the TGI [6] of the same molecule?
**A.** The TGI was 11.9 µM.

**Q.** What about the TGI [7] of the same molecule?
**A.** Its TGI is 30.8 µM.

**Q.** What about the CC50 [8] of the same molecule?
**A.** Its CC50 is > 100 µM.

**Q.** And the GI50 [9]?
**A.** Its GI50 is 0.5 µM.

**Q.** What about the LC50 [10] of the same molecule?
**A.** Its LC50 is > 100 µM.

**Q.** What about the TGI [11] of the same molecule?
**A.** Its TGI is 45.2 µM.

**Q.** And the LC50 [12]?
**A.** The LC50 was > 100 µM.

**Q.** And the GI50 [13]?
**A.** The GI50 was < 0.01 µM.

**Q.** And the IC50 [14]?
**A.** Its IC50 is 0.00018 µM.

**Q.** And the TGI [15]?
**A.** The TGI was 65.5 µM.

**Q.** And the CC50 [16]?
**A.** Its CC50 is > 100 µM.

**Q.** And the TGI [17]?
**A.** Its TGI is 0.01 µM.

**Q.** What about the GI50 [18] of the same molecule?
**A.** Its GI50 is < 0.01 µM.

**Q.** And the LC50 [19]?
**A.** Its LC50 is > 100 µM.

**Q.** And the GI50 [20]?
**A.** The GI50 was < 0.01 µM.

**Q.** And the CC50 [21]?
**A.** The CC50 was > 100 µM.

**Q.** And the TGI [22]?
**A.** Its TGI is 0.263 µM.

**Q.** What about the TGI [23] of the same molecule?
**A.** The TGI was 100 µM.

**Q.** What about the GI50 [24] of the same molecule?
**A.** Its GI50 is 0.013 µM.

**Q.** And the TGI [25]?
**A.** The TGI was 2.25 µM.

**Q.** What about the CC50 [26] of the same molecule?
**A.** The CC50 was > 100 µM.

**Q.** What about the GI50 [27] of the same molecule?
**A.** Its GI50 is 0.0256 µM.

**Q.** What about the LC50 [28] of the same molecule?
**A.** The LC50 was > 100 µM.

**Q.** What about the TGI [29] of the same molecule?
**A.** Its TGI is < 10 µM.

**Q.** And the GI50 [30]?
**A.** Its GI50 is 0.0753 µM.

**Q.** And the LC50 [31]?
**A.** Its LC50 is > 100 µM.

**Q.** What about the TGI [32] of the same molecule?
**A.** Its TGI is 21.8 µM.

**Q.** What about the IC50 [33] of the same molecule?
**A.** The IC50 was 0.241 µM.

**Q.** What about the LC50 [34] of the same molecule?
**A.** Its LC50 is > 100 µM.

**Q.** And the GI50 [35]?
**A.** The GI50 was < 0.01 µM.

**Q.** And the GI50 [36]?
**A.** The GI50 was < 0.01 µM.

**Q.** And the GI50 [37]?
**A.** The GI50 was 0.106 µM.
